Bioassay records from PubChem BioAssay.
HUVEC prolif 384 = human endothelial cell proliferation inhibition; viability, % at 10 µM (by protocol); 86,000 tested, 1.1% active; HUVEC proliferation, CellTiter-Glo luminescence, 72 h; stronger effect = lower value; AID 648;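 active means viability at or below 30%; inactive means viability above 30%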;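 further: 100% = median luminescence of DMSO-only cell control wells on each plate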
Lung fibro prol = blocks proliferation of human lung fibroblasts; LL 47 human lung fibroblast viability, ATP luminescence; stronger effect = lower value; viability, % at 10 µM; 85,000 tested, 1.1% active; AID 719;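 active means viability at or below 50% in the single dose screen; inactive means viability above 50%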;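 further: compound exposure lasted 72 h before the ATP readout; 100% = median luminescence of untreated cell-only wells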
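Test system: LL 47 human lung fibroblasts / Quantity: 1,150 cells in each well / Medium: IMEM growth medium with 15% fetal bovine serum / Incubation: 72 h compound exposure at 37 °C after overnight plating / Detection: CellTiter-Glo luminescence measuring cellular ATP / Read-out: % viability versus median cells-only luminescence / Benchmarks: cell-only wells, no compound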
H69AR inhibit = growth inhibitors of human H69AR lung tumor cells. H69AR lung tumor viability, ATP luminescence, 72 h; stronger effect = lower value. viability, % at 10 µM. 85,000 tested, 6% active. AID 598;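 active means viability at or below 40%; inactive means viability above 40%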;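 further: multidrug resistant small cell line overexpressing MRP-1 efflux transporter; 100% = mean luminescence of untreated control wells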
PTEN del growth = suppresses growth of cells with PTEN deletion; 140,000 tested, 1.2% active; HCT116 PTEN-null viability, CellTiter-Glo, 60 h; stronger effect = lower value; viability, % at 10 µM;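 active means viability at or below a set limit, 4 SD under the median of all tested compounds, cut at about 3.7% in these data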;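 further: PTEN knockout HCT116 line with beta catenin targeted HCT116 as companion control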
HCT116 bCat-KO = beta-catenin-lacking colon tumor cell growth suppression; HCT116 beta-catenin knockout viability, CellTiter-Glo, 60 h; stronger effect = lower value; viability, % at 10 µM; 140,000 tested, 1.5% active; AID 818;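 active means viability at or under a set limit, the compound median less 4 SD, cut at about 6% in these data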;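 further: 0% = Hyamine 1622 control at 20 µM and 100% = untreated cell control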
The depositor's hits bear a star. This excerpt belongs to a sample that is enriched for hits.

What do the screens show for `COc1ccccc1NC(=O)Cn1nnc(-c2ccccc2NC(=O)c2ccco2)n1`?
HUVEC prolif 384: 38.8; Lung fibro prol: 47.4*; H69AR inhibit: 15.9*; PTEN del growth: 102.5; HCT116 bCat-KO: 87.8

What do the screens show for `COc1cc(-c2cc(OC)c3c(C)oc(C)c3c(=O)c2)ccc1O`?
HUVEC prolif 384: 71.5; Lung fibro prol: 86.5; H69AR inhibit: 29.6*; PTEN del growth: 55.3; HCT116 bCat-KO: 46.8

Results for O=c1c2ccccc2n(Cc2ccc(F)cc2)c(=O)n1C1CCCC1 ?
HUVEC prolif 384: 96.2; Lung fibro prol: 107.6; H69AR inhibit: 38.0*; PTEN del growth: 57.9; HCT116 bCat-KO: 63.8

Results for OC1(Cc2ccn[nH]2)CCCCC1 ?
HUVEC prolif 384: 27.7*; Lung fibro prol: 104.3; H69AR inhibit: 101.6; PTEN del growth: 101.2; HCT116 bCat-KO: 87.6

How did O=C(N/N=C/C=C/c1ccccc1)C1CC1c1ccccc1 (stereo not drawn) do in these assays?
HUVEC prolif 384: 89.6; Lung fibro prol: 74.0; H69AR inhibit: 26.1*; PTEN del growth: 94.2; HCT116 bCat-KO: 89.8

How did CCN1C(=O)/C(=C\c2cn(CCC#N)nc2-c2ccc(F)cc2)SC1=S do in these assays?
PTEN del growth: 67.5; HCT116 bCat-KO: 79.0

How did CCCCNC(=O)NC1CCCC1 do in these assays?
PTEN del growth: 92.6; HCT116 bCat-KO: 98.3

Results for CCOC(=O)c1c2ccc(OCC(=O)N/N=C/c3ccccc3C(F)(F)F)cc2n2ccccc12 ?
PTEN del growth: 1.9*; HCT116 bCat-KO: 1.5*

What do the screens show for `CCc1ccc2[nH]c(=O)c(CN(CCCN3CCOCC3)C(=O)Nc3ccccc3)cc2c1`?
HUVEC prolif 384: 73.1; Lung fibro prol: 95.1; H69AR inhibit: 65.4; PTEN del growth: 55.9; HCT116 bCat-KO: 60.8

Results for Cc1ccc(Cl)cc1N1CCN(C(=O)C2CCN(S(=O)(=O)c3cccnc3)CC2)CC1 ?
HUVEC prolif 384: 91.7; Lung fibro prol: 94.7; H69AR inhibit: 51.0; PTEN del growth: 51.5; HCT116 bCat-KO: 44.8

Results for COc1ccc2cc3cc(C(=O)NCCc4ccc(OC)c(OC)c4)oc3nc2c1 ?
HUVEC prolif 384: 25.0*; Lung fibro prol: 119.5; H69AR inhibit: 29.0*; PTEN del growth: 49.7; HCT116 bCat-KO: 55.5

How did Oc1ccc(/C=N/Nc2cc(N3CCOCC3)nc(N3CCOCC3)n2)cc1O do in these assays?
PTEN del growth: 4.0; HCT116 bCat-KO: 3.0*

How did CC(C)c1ccc(NC(=O)Nc2cc3sccc3n2C)cc1 do in these assays?
HUVEC prolif 384: 100.0; Lung fibro prol: 93.1; H69AR inhibit: 81.4; PTEN del growth: 74.5; HCT116 bCat-KO: 75.0

Results for CCOC(=O)C(NC(=O)Nc1ccc(Cl)cn1)(Oc1ccc(F)cc1)C(F)(F)F (stereo not drawn) ?
PTEN del growth: 91.9; HCT116 bCat-KO: 97.6

What do the screens show for `COc1ccc(NC(=O)c2cccnc2Sc2ccccc2)c(OC)c1`?
PTEN del growth: 102.6; HCT116 bCat-KO: 104.8

Results for COc1ccc(C2=C(SC)CC2=NC(C)(C)C)cc1 ?
PTEN del growth: 97.5; HCT116 bCat-KO: 96.5

What do the screens show for `CC1(C)Cc2c(cnn2-c2ccccc2)-c2c1c1ccccc1n2CC(O)CCl` (stereo not drawn)?
HUVEC prolif 384: 60.5; Lung fibro prol: 92.3; H69AR inhibit: 25.2*; PTEN del growth: 65.7; HCT116 bCat-KO: 72.0

What do the screens show for `Cc1ccc(NC(=O)CSc2nc3ccccc3c(=O)n2CCCN2CCCCC2)cc1C`?
HUVEC prolif 384: 12.8*; Lung fibro prol: 3.0*; H69AR inhibit: 2.2*; PTEN del growth: 2.1*; HCT116 bCat-KO: 1.9*

How did O=C(CCN1CCN(c2ccccc2F)CC1)c1ccc(Br)cc1 do in these assays?
HUVEC prolif 384: 69.6; Lung fibro prol: 85.7; H69AR inhibit: 7.7*; PTEN del growth: 61.5; HCT116 bCat-KO: 72.7

How did CCOC(=O)C1=C(O)c2ccccc2C(=O)/C1=C\c1ccc(CC)cc1 do in these assays?
PTEN del growth: 67.8; HCT116 bCat-KO: 74.3

Results for COc1cccc(/C=C/C(=O)c2ccc(NS(=O)(=O)c3ccc(C)cc3)cc2)c1 ?
PTEN del growth: 95.2; HCT116 bCat-KO: 100.9

How did CCOc1ccc(C(=O)CCN2CCCCC2)cc1 do in these assays?
HUVEC prolif 384: 99.0; Lung fibro prol: 99.6; H69AR inhibit: 97.0; PTEN del growth: 90.2; HCT116 bCat-KO: 88.3

What do the screens show for `Cn1cc([N+](=O)[O-])c(C(=O)N(Cc2ccccc2)Cc2ccccc2)n1`?
PTEN del growth: 100.8; HCT116 bCat-KO: 92.9

What do the screens show for `COc1ccc(CCn2c(N)c(C(=O)NCc3ccco3)c3nc4ccccc4nc32)cc1OC`?
HUVEC prolif 384: 80.5; Lung fibro prol: 111.3; H69AR inhibit: 24.1*; PTEN del growth: 25.4; HCT116 bCat-KO: 35.4

Results for Cc1ccc(NC(=O)CN(C)S(=O)(=O)c2ccc(Br)s2)cc1F ?
PTEN del growth: 85.2; HCT116 bCat-KO: 85.4

Results for OC1(c2cccc(C(F)(F)F)c2)CCN(c2ncnc3c2[nH]c2ccc(F)cc23)CC1 ?
HUVEC prolif 384: 6.4*; Lung fibro prol: 61.5; H69AR inhibit: 2.4*; PTEN del growth: 2.6*; HCT116 bCat-KO: 6.4

Results for c1ccc(-c2nc(-c3ccccn3)no2)cc1 ?
HUVEC prolif 384: 54.9; Lung fibro prol: 56.3; H69AR inhibit: 42.1; PTEN del growth: 24.9; HCT116 bCat-KO: 23.0

How did OC(CN1CCN(c2ccccn2)CC1)Cn1c2ccc(Cl)cc2c2cc(Cl)ccc21 (stereo not drawn) do in these assays?
HUVEC prolif 384: 41.2; Lung fibro prol: 94.1; H69AR inhibit: 1.3*; PTEN del growth: 11.9; HCT116 bCat-KO: 13.0

Results for Cc1ccc(-c2nc(NC(=O)c3nn(C)cc3[N+](=O)[O-])sc2C)cc1C ?
PTEN del growth: 1.4*; HCT116 bCat-KO: 1.6*

Results for CCOC(=O)c1c(C)nc2c(c1-c1ccc(Cl)cc1)C(=O)CC(C)(C)C2 ?
PTEN del growth: 82.3; HCT116 bCat-KO: 79.6

Results for COc1ccc2[nH]c3c(N4CCC(O)(c5cccc(C(F)(F)F)c5)CC4)ncnc3c2c1 ?
PTEN del growth: 5.4; HCT116 bCat-KO: 4.5*

How did Cn1c(Cn2c(C(F)(F)F)nc3ccccc32)nc2ccccc21 do in these assays?
HUVEC prolif 384: 92.4; Lung fibro prol: 91.2; H69AR inhibit: 92.4; PTEN del growth: 106.6; HCT116 bCat-KO: 98.9

Results for c1ccc(-c2cc(-c3nn4c(-c5ccco5)nnc4s3)c3ccccc3n2)cc1 ?
HUVEC prolif 384: 63.8; Lung fibro prol: 51.5; H69AR inhibit: 26.7*; PTEN del growth: 95.7; HCT116 bCat-KO: 93.8

What do the screens show for `Cn1cnc2cc(NS(=O)(=O)c3ccc(Br)cc3)ccc21`?
HUVEC prolif 384: 98.4; Lung fibro prol: 85.0; H69AR inhibit: 39.1*; PTEN del growth: 61.0; HCT116 bCat-KO: 66.8

Results for COc1cc2[nH]c(=O)n(CCC(=O)N3CCN(c4cc(Cl)ccc4C)CC3)c(=O)c2cc1OC ?
HUVEC prolif 384: 2.0*; Lung fibro prol: 3.0*; H69AR inhibit: 0.5*; PTEN del growth: 1.9*; HCT116 bCat-KO: 2.1*
